pIC50: −log10 of the molar value. Converted amounts (≈) assume the structure as drawn. The source made the active and inactive calls. The calls are words filed in the database; no cut-off is given here.
Experiments:
Mycobacterium avium = assay: Antitubercular activity against Mycobacterium avium CNCTC My 330/88 assessed as inhibition of bacterial growth measured after 21 days of incubation by Sulas semisynthetic medium based assay; type: functional; details: CNCTC My 330/88, 504 h, time 21 day
Summary of the method: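 M. avium was tested by the micromethod in Sula's semisynthetic medium. Compounds in DMSO at 1000 to 0.5 μmol/L. Incubation at 37 °C, read at 14 and 21 days. MIC is the lowest concentration giving >99% growth inhibition.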

Mycobacterium kansasii [1] = assay: Antitubercular activity against Mycobacterium kansasii CNCTC My 235/80 assessed as inhibition of bacterial growth measured after 14 days of incubation by Sulas semisynthetic medium based assay; type: functional; details: CNCTC My 235/80, 336 h, time 14 day
Summary of the method: (§1)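 Micromethod in Sula's semisynthetic medium. MIC is the lowest concentration inhibiting >99% of the mycobacterial population. Isoniazid was the standard.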

Mycobacterium kansasii [2] = assay: Antitubercular activity against Mycobacterium kansasii CNCTC My 235/80 assessed as inhibition of bacterial growth measured after 21 days of incubation by Sulas semisynthetic medium based assay; type: functional; details: CNCTC My 235/80, 504 h, time 21 day; summary of the method: as §1
[3] = test system: Mycobacterium tuberculosis; assay: Antimycobacterial activity against MDR clinical isolate Mycobacterium tuberculosis PRAHA 1 assessed as inhibition of mycobacterial growth measured after 14 to 21 days of incubation by Sulas semisynthetic medium based assay; type: functional; details: time 14-21 day
Summary of the method: (§2)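 Clinical MDR/XDR M. tuberculosis isolates were tested by the Sula's semisynthetic medium micromethod. Compounds in DMSO at 1000 to 0.5 μmol/L, in twofold-type steps. Incubation at 37 °C, read at 14 and 21 days. MIC99 is the lowest concentration inhibiting >99% of growth. Drug resistance or susceptibility of each isolate is to amikacin, clofazimine, gentamicin, ofloxacin, streptomycin and the others listed.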

[4] = test system: Mycobacterium tuberculosis; assay: Antimycobacterial activity against XDR clinical isolate Mycobacterium tuberculosis PRAHA 1 assessed as inhibition of mycobacterial growth measured after 14 to 21 days of incubation by Sulas semisynthetic medium based assay; type: functional; details: time 14-21 day; summary of the method: as §2
[5] = test system: Mycobacterium tuberculosis; assay: Antimycobacterial activity against MDR clinical isolate Mycobacterium tuberculosis PRAHA 131 assessed as inhibition of mycobacterial growth measured after 14 to 21 days of incubation by Sulas semisynthetic medium based assay; type: functional; details: time 14-21 day; summary of the method: as §2
[6] = test system: Mycobacterium tuberculosis; assay: Antimycobacterial activity against MDR clinical isolate Mycobacterium tuberculosis 9449/2007 assessed as inhibition of mycobacterial growth measured after 14 to 21 days of incubation by Sulas semisynthetic medium based assay; type: functional; details: time 14-21 day; summary of the method: as §2
[7] = test system: Mycobacterium tuberculosis; assay: Antimycobacterial activity against XDR clinical isolate Mycobacterium tuberculosis 9449/2007 assessed as inhibition of mycobacterial growth measured after 14 to 21 days of incubation by Sulas semisynthetic medium based assay; type: functional; details: time 14-21 day; summary of the method: as §2
[8] = test system: Mycobacterium tuberculosis; assay: Antimycobacterial activity against MDR clinical isolate Mycobacterium tuberculosis 7357/1998 assessed as inhibition of mycobacterial growth measured after 14 to 21 days of incubation by Sulas semisynthetic medium based assay; type: functional; details: time 14-21 day; summary of the method: as §2
[9] = test system: Mycobacterium tuberculosis; assay: Antimycobacterial activity against XDR clinical isolate Mycobacterium tuberculosis 7357/1998 assessed as inhibition of mycobacterial growth measured after 14 to 21 days of incubation by Sulas semisynthetic medium based assay; type: functional; details: time 14-21 day; summary of the method: as §2
[10] = test system: Mycobacterium tuberculosis; assay: Antimycobacterial activity against XDR clinical isolate Mycobacterium tuberculosis 8666/2010 assessed as inhibition of mycobacterial growth measured after 14 to 21 days of incubation by Sulas semisynthetic medium based assay; type: functional; details: time 14-21 day; summary of the method: as §2
HepG2 = assay: Cytotoxicity against human HepG2 cells incubated for 24 hrs by MTT assay; type: functional, cell-based; details: HepG2, 24 h
Summary of the method: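 HepG2 cells in DMEM with 10% FBS, seeded at 15 × 10³ cells/well and attached overnight. Exposed for 24 h to serial dilutions prepared from DMSO stocks, final DMSO ≤1%. Then given fresh medium with 0.5 mg/mL MTT for 1 h at 37 °C. Formazan dissolved in DMSO and read at 570 nm. IC50 from 4-parameter nonlinear regression; three independent experiments in triplicate, mean ± SD.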

H9c2 = assay: Cytotoxicity against rat H9c2 cells assessed as cell viability incubated for 72 hrs by MTT spectrophotometric analysis; type: functional, cell-based; details: H9c2, 72 h
Summary of the method: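 HepG2 or rat H9c2 cells in DMEM with FBS, seeded at 10,000 cells/well. Treated 24 h later for 72 h, with 0.1% DMSO vehicle and 1% Triton X-100 as controls. MTT added (3 mg/mL solution) for 2 h at 37 °C, then cells lysed in isopropanol/0.1 M HCl/5% Triton X-100. Read at 570 nm minus 690 nm. Viability expressed as % of vehicle; IC50 derived where reached. At least four independent experiments.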

[11] = Intrinsic clearance in human liver microsomes at 3 uM incubated for 5 to 45 min in presence of NADPH by LC-MS analysis; type: ADME, Microsome; details: time 5-45 min, read-out: CLH
Staphylococcus aureus [12] = assay: Antibacterial activity against Staphylococcus aureus C1947 assessed as inhibition of bacterial growth incubated for 24 to 48 hrs by microdilution broth method; type: functional, organism-based; details: time 24-48 hrs
Summary of the method: (§3)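 Clinical isolates kept at –70 °C and subcultured twice on Mueller-Hinton agar, using the second subculture. Broth microdilution in Mueller-Hinton broth at pH 7.4 with two-fold serial compound dilutions and DMSO ≤1% final. Inoculum was 10 μL of a 1.5 × 10⁸ CFU/mL suspension. Incubated at 36 °C ± 1 °C and read at 24 h and 48 h. MIC taken as 95% growth inhibition.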

Staphylococcus aureus [13] = assay: Antibacterial activity against methicilin-resistant Staphylococcus aureus C1923 assessed as inhibition of bacterial growth incubated for 24 to 48 hrs by microdilution broth method; type: functional, organism-based; details: time 24-48 hrs
Summary of the method: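 Clinical isolates, stored at −70 °C, were passaged twice on Mueller-Hinton agar. Broth microdilution in Mueller-Hinton broth, pH 7.4, with twofold serial dilutions. DMSO was at most 1% final. Inoculum 1.5 × 10⁸ CFU/mL suspension. MIC is 95% growth inhibition, read after 24 and 48 h at 36 °C.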

[14] = test system: Staphylococcus epidermidis; assay: Antibacterial activity against Staphylococcus epidermidis C1936 assessed as inhibition of bacterial growth incubated for 24 to 48 hrs by microdilution broth method; type: functional, organism-based; details: time 24-48 hrs; summary of the method: as §3
Escherichia coli = assay: Antibacterial activity against Escherichia coli A1235 assessed as inhibition of bacterial growth incubated for 24 to 48 hrs by microdilution broth method; type: functional, organism-based; details: time 24-48 hrs; summary of the method: as §3
Klebsiella pneumoniae = assay: Antibacterial activity against ESBL positive Klebsiella pneumoniae C1914 assessed as inhibition of bacterial growth incubated for 24 to 48 hrs by microdilution broth method; type: functional, organism-based; details: time 24-48 hrs; summary of the method: as §3

SMILES	MIC99 (Mycobacterium avium)	MIC99 (Mycobacterium kansasii [1])	MIC99 (Mycobacterium kansasii [2])	MIC99 [3]	MIC99 [4]	MIC99 [5]	MIC99 [6]	MIC99 [7]	MIC99 [8]	MIC99 [9]	MIC99 [10]	pIC50 (HepG2)	pIC50 (H9c2)	microsomal CLint at 3 µM [11]	Activity (Staphylococcus aureus [12])	Activity (Staphylococcus aureus [13])	Activity [14]	Activity (Escherichia coli)	Activity (Klebsiella pneumoniae)
O=c1[nH]c(N2CCCCC2)nc2ncn(Cc3ccc4ccccc4c3)c12	> 500 µM	> 500 µM	> 500 µM	16 µM (≈ 5.75 µg/mL)	16 µM (≈ 5.75 µg/mL)	8 µM (≈ 2.88 µg/mL)	8 µM (≈ 2.88 µg/mL)	16 µM (≈ 5.75 µg/mL)	16 µM (≈ 5.75 µg/mL)	16 µM (≈ 5.75 µg/mL)	8 µM (≈ 2.88 µg/mL)	4.06	< 4.30	77.9 µL/min/mg	inactive	inactive	inactive	inactive	inactive
O=c1[nH]c(N2CCSCC2)nc2ncn(Cc3ccc4ccccc4c3)c12	> 500 µM	64 µM (≈ 24.2 µg/mL)	125 µM (≈ 47.2 µg/mL)	16 µM (≈ 6.04 µg/mL)	16 µM (≈ 6.04 µg/mL)	8 µM (≈ 3.02 µg/mL)	8 µM (≈ 3.02 µg/mL)	16 µM (≈ 6.04 µg/mL)	16 µM (≈ 6.04 µg/mL)	16 µM (≈ 6.04 µg/mL)	8 µM (≈ 3.02 µg/mL)	< 4.49	< 4.30	127 µL/min/mg	inactive	inactive	inactive	inactive	inactive
c1ccc2cc(Cn3cnc4nc(N5CCOCC5)nc(NC5CCC5)c43)ccc2c1	500 µM (≈ 207 µg/mL)	8 µM (≈ 3.32 µg/mL)	8 µM (≈ 3.32 µg/mL)	4 µM (≈ 1.66 µg/mL)	4 µM (≈ 1.66 µg/mL)	4 µM (≈ 1.66 µg/mL)	4 µM (≈ 1.66 µg/mL)	8 µM (≈ 3.32 µg/mL)	4 µM (≈ 1.66 µg/mL)	8 µM (≈ 3.32 µg/mL)	8 µM (≈ 3.32 µg/mL)	4.48	–	36.6 µL/min/mg	Active	Active	Active	inactive	inactive
c1ccc(CNc2nc(N3CCOCC3)nc3ncn(Cc4ccc5ccccc5c4)c23)cc1	64 µM (≈ 28.8 µg/mL)	4 µM (≈ 1.8 µg/mL)	8 µM (≈ 3.6 µg/mL)	4 µM (≈ 1.8 µg/mL)	4 µM (≈ 1.8 µg/mL)	4 µM (≈ 1.8 µg/mL)	4 µM (≈ 1.8 µg/mL)	4 µM (≈ 1.8 µg/mL)	2 µM (≈ 0.901 µg/mL)	4 µM (≈ 1.8 µg/mL)	4 µM (≈ 1.8 µg/mL)	4.47	–	72.1 µL/min/mg	inactive	inactive	inactive	inactive	inactive
O=c1[nH]c(N2CCOCC2)nc2ncn(Cc3ccc4ccccc4c3)c12	> 500 µM	64 µM (≈ 23.1 µg/mL)	125 µM (≈ 45.2 µg/mL)	32 µM (≈ 11.6 µg/mL)	64 µM (≈ 23.1 µg/mL)	32 µM (≈ 11.6 µg/mL)	32 µM (≈ 11.6 µg/mL)	64 µM (≈ 23.1 µg/mL)	32 µM (≈ 11.6 µg/mL)	64 µM (≈ 23.1 µg/mL)	64 µM (≈ 23.1 µg/mL)	< 3.90	< 4.30	12.6 µL/min/mg	inactive	inactive	inactive	inactive	inactive
